Active and inactive are the calls of the source. The rule behind the calls is not given here.
Columns and labels:
[1] = biological target: Fibroblast growth factor receptor (Homo sapiens) (UniProt P22607+P11362+P22455+P21802); experiment: Induction of FGFR degradation in human KATO III stomach cancer cell line assessed as reduction in FGFR phosphorylation at A-loop Tyr656/657 residue at 25 nM measured for 6 hrs; assay type: cell-based
Method in brief: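 KATO III cells treated 6 h at the indicated concentrations with degrader or BGJ398; FGFR A-loop Tyr656/657 autophosphorylation monitored by immunoblot.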

SNU-16 [2] = experiment: Antitumor activity against human SNU-16 cells xenografted in BALB/c nude mouse assessed as reduction in FGFR phosphorylation in tumor at 20 mg/kg, po measured at 4 hrs; assay type: functional, organism-based
Method in brief: (§1)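 Female BALB/c nude mice, 5 weeks old (20–22 g), s.c. right-flank SNU-16 implants, randomized by body weight into groups (n = 5) once tumours reached 50–100 mm3. Dosing 20 mg/kg/day intragastric in 0.5% CMC-Na for 15 d; vehicle controls. Tumour width and length measured every 2 days; tumours harvested 4 h after last dose and lysates immunoblotted for pFGFR, FGFR2, pPLCγ, pErk.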

[3] = biological target: Macrophage colony-stimulating factor 1 receptor (Homo sapiens) (UniProt P07333); experiment: Inhibition of partial length human CSF1R at 1000 nM by KINOMEscan analysis relative to control
Method in brief: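 97-kinase scanEDGE panel screened at 1000 nM; results reported as % Ctrl, lower values meaning stronger inhibition.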

[4] = biological target: Fibroblast growth factor receptor 3 (Homo sapiens) (UniProt P22607); experiment: Induction of FGFR3 degradation in human MCF7 cells at 100 nM measured for 6 hrs Western blot analysis; assay type: cell-based
Method in brief: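 NCI-H1581 (FGFR1), MCF7 (FGFR3) and Huh7 (FGFR4) cells, which endogenously express the isoforms, treated with 100 nM for 6 h; isoform levels by Western blot against β-actin, three biologically independent experiments.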

BaF3 [5] = experiment: Antiproliferative activity against mouse BaF3 cells expressing Tel-FGFR1 assessed as cell growth inhibition measured after 72 hrs by celltiter-glo reagent based assay; assay type: functional; conditions: BaF3, 72 h
Method in brief: (§2)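 Ba/F3 cells stably expressing cytoplasmic TEL-FGFR1, -2, -3 or -4 fusions were treated in 96-well format, final DMSO 0.1%, for 72 h. Viability read by CellTiter-Glo luminescence after 10 min at room temperature. Inhibition calculated from blank- and control-corrected RLU; IC50 from 4-parameter concentration–response fit.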

BaF3 [6] = experiment: Antiproliferative activity against mouse BaF3 cells expressing Tel-FGFR2 assessed as cell growth inhibition measured after 72 hrs by celltiter-glo reagent based assay; assay type: functional; conditions: BaF3, 72 h; method in brief: as §2
BaF3 [7] = experiment: Antiproliferative activity against mouse BaF3 cells expressing Tel-FGFR3 assessed as cell growth inhibition measured after 72 hrs by celltiter-glo reagent based assay; assay type: functional; conditions: BaF3, 72 h; method in brief: as §2
BaF3 [8] = experiment: Antiproliferative activity against mouse BaF3 cells expressing Tel-FGFR4 assessed as cell growth inhibition measured after 72 hrs by celltiter-glo reagent based assay; assay type: functional; conditions: BaF3, 72 h; method in brief: as §2
[9] = system: KATO III stomach cancer cell line; experiment: Antiproliferative activity against human KATO III stomach cancer cell line assessed as reduction in cell viability measured for 72 hrs by celltiter-glo reagent based assay; assay type: functional
Method in brief: (§3)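 Cancer lines KATO III, SNU16, NCI-H716, NCI-H1975, MV-4-11 and HEK293T treated 72 h; antiproliferative IC50 given as mean ± s.d. from three independent biological experiments.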

NCI-H716 = experiment: Antiproliferative activity against human NCI-H716 cells assessed as reduction in cell viability measured for 72 hrs by celltiter-glo reagent based assay; assay type: functional; conditions: NCI-H716, 72 h; method in brief: as §3
NCI-H1975 = experiment: Antiproliferative activity against human NCI-H1975 cells assessed as reduction in cell viability measured for 72 hrs by celltiter-glo reagent based assay; assay type: functional; conditions: NCI-H1975, 72 h; method in brief: as §3
[10] = system: KATO III stomach cancer cell line; experiment: Induction of cell cycle arrest in human KATO III stomach cancer cell line assessed as accumulation of cells at G0/G1 phase […] by flow cytometry analysis; assay type: functional, cell-based
Method in brief: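 KATO III cells harvested with EDTA-free trypsin, fixed in cold 70% ethanol overnight at −20 °C, stained with DNA staining solution 30 min at room temperature, analysed by flow cytometry.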

[11] = Half life in Sprague-Dawley rat at 20 mg/kg, po measured at 0.25 to 24 hrs by LC-MS/MS analysis; assay type: ADME, organism-based; conditions: in vivo, time 0.25-24 hrs
Method in brief: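 Male Sprague Dawley rats, single dose i.v. 3 mg/kg or p.o. 20 mg/kg in 10% Solutol, 85% (10% HP-β-CD in saline), 5% DMSO, pH adjusted to 9–10.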

[12] = Tmax in Sprague-Dawley rat at 3 mg/kg, iv measured at 0.083 to 24 hrs by LC-MS/MS analysis; assay type: ADME, organism-based; conditions: in vivo, time 0.083-24 hrs
Method in brief: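 Male Sprague Dawley rats received a single dose of 3 mg/kg i.v. or 20 mg/kg p.o. Vehicle was 10% Solutol, 85% (10% HP-β-CD in saline) and 5% DMSO, adjusted to pH 9–10. Plasma was assayed by LC–MS/MS.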

[13] = Toxicity in ICR mouse assessed as change in heart weight at 20 mg/kg, po measured for 30 days; assay type: organism-based; conditions: in vivo, 720 h, time 30 day
Method in brief: (§4)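 ICR mice (n = 6) were dosed orally at 20 mg/kg/day for 30 days, alongside vehicle-treated controls. Mortality and clinical signs were checked daily. At the end, body and organ weights were recorded. Heart, liver, spleen, lung and kidney were examined by hematoxylin and eosin staining.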

[14] = Hepatotoxicity in ICR mouse assessed as effect on ALT level at 20 mg/kg, po measured for 30 days; assay type: toxicity, organism-based; conditions: in vivo, 720 h, time 30 day
Method in brief: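 ICR mice given 20 mg/kg/day orally for 30 days (n = 6), vehicle controls; mortality and clinical signs checked daily, then AST/ALT and creatinine, organ weights, haematology and H&E of heart, liver, spleen, lung, kidney.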

[15] = Toxicity in ICR mouse assessed as morphological changes in lung at 20 mg/kg, po measured for 30 days by hematoxyin-eosin staining based analysis; assay type: organism-based; conditions: in vivo, 720 h, time 30 day; method in brief: as §4
SNU-16 [16] = experiment: Antitumor activity against human SNU-16 cells xenografted in BALB/c nude mouse assessed as tumor growth inhibition at 20 mg/kg, po administered for 15 days and measured on day 2; assay type: functional; conditions: SNU-16, 48 h, time 2 day, read-out: TGI; method in brief: as §1
[17] = Toxicity in BALB/c mouse xenografted with human SNU-16 cells assessed as tolerability at 20 mg/kg, po administered for 15 days and measured on day 2; assay type: organism-based; conditions: in vivo, 48 h, time 2 day
Method in brief: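 Female BALB/c nude mice, 5 weeks old (20–22 g), carried subcutaneous SNU-16 xenografts in the right flank. Dosing began at mean tumor volume 50–100 mm3, after randomization by body weight, n = 5. Mice received 20 mg/kg/day by gavage in 0.5% CMC-Na, QD for 15 d, with vehicle controls. Body weight was measured every 2 days.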

[18] = Cmax in mouse at 20 mg/kg, po measured at 0.25 to 24 hrs by LC-MS/MS analysis; conditions: in vivo
[19] = Clearance in mice at 3 mg/kg, iv measured at 0.083 to 24 hrs by LC-MS/MS analysis; conditions: mouse, in vivo

Macrophage colony-stimulating factor 1 receptor (Homo sapiens), sequence (P07333 whole entry): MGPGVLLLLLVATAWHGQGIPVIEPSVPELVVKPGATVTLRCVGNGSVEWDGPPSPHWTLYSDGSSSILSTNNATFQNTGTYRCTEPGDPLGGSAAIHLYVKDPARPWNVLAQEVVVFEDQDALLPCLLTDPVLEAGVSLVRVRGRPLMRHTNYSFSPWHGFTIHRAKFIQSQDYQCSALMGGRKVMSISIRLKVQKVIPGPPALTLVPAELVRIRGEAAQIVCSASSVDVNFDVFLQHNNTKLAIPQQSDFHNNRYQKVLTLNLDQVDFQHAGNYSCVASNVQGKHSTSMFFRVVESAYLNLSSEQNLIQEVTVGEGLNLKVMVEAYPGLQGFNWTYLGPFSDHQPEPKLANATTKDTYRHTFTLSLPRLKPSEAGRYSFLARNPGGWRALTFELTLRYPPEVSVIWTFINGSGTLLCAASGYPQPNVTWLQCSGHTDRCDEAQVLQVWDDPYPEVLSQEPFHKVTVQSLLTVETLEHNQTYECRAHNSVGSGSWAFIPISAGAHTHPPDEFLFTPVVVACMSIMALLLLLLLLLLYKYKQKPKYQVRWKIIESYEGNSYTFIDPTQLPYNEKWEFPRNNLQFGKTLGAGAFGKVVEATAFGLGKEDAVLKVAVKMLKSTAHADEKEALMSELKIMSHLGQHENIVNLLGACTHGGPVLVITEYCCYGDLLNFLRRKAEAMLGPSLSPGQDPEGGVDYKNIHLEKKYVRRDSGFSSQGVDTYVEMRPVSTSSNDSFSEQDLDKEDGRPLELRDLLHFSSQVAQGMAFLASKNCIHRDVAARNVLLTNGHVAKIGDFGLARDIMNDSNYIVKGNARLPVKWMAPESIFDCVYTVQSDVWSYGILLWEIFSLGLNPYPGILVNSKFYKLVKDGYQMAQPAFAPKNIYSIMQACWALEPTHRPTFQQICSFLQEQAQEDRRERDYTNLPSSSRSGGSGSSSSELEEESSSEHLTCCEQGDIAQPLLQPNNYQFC
Fibroblast growth factor receptor 3 (Homo sapiens), sequence (P22607 23-806 limits assumed): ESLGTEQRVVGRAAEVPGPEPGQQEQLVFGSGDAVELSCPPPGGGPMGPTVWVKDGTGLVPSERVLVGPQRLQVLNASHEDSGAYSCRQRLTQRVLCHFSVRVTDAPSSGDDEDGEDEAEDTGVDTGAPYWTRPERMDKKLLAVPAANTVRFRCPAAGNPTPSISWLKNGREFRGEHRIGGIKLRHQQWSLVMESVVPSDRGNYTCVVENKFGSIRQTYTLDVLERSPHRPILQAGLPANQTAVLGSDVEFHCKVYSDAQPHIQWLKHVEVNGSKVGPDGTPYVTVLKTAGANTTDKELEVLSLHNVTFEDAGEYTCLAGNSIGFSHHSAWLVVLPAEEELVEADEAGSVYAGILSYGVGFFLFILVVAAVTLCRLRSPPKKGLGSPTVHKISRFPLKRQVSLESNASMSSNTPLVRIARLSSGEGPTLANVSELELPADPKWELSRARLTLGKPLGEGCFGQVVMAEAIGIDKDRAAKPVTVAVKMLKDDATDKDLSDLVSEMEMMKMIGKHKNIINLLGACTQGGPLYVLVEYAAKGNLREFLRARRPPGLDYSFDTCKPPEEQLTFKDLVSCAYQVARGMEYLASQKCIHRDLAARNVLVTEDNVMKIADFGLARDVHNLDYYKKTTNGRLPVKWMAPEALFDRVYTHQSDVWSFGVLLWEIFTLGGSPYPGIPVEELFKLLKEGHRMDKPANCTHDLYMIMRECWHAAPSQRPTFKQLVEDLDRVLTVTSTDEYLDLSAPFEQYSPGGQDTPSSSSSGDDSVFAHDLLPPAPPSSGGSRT
Fibroblast growth factor receptor (Homo sapiens), sequence (P11362 whole entry, looked up): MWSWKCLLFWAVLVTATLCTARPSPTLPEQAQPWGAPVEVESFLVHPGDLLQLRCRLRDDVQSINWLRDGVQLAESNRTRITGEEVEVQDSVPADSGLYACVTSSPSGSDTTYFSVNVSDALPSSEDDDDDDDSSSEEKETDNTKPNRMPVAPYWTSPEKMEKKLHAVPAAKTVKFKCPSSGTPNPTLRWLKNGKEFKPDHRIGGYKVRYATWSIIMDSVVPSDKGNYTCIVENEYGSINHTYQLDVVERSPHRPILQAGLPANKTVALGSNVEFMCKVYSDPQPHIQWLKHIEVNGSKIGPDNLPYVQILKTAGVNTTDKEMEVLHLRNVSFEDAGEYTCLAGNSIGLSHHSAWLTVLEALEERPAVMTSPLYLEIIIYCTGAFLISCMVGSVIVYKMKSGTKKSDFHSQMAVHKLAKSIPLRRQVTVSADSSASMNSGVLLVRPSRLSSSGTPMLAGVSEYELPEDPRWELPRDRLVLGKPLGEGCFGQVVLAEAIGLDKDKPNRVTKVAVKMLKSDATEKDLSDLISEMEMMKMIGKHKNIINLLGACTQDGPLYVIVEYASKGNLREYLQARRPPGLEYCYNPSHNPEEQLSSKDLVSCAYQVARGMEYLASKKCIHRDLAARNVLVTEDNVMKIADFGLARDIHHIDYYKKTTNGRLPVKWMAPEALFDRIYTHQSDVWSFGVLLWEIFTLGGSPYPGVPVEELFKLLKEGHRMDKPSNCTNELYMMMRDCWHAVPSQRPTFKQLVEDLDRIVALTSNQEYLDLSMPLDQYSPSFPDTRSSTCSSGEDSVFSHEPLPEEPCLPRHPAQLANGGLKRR
Fibroblast growth factor receptor (Homo sapiens), sequence (P21802 whole entry, looked up): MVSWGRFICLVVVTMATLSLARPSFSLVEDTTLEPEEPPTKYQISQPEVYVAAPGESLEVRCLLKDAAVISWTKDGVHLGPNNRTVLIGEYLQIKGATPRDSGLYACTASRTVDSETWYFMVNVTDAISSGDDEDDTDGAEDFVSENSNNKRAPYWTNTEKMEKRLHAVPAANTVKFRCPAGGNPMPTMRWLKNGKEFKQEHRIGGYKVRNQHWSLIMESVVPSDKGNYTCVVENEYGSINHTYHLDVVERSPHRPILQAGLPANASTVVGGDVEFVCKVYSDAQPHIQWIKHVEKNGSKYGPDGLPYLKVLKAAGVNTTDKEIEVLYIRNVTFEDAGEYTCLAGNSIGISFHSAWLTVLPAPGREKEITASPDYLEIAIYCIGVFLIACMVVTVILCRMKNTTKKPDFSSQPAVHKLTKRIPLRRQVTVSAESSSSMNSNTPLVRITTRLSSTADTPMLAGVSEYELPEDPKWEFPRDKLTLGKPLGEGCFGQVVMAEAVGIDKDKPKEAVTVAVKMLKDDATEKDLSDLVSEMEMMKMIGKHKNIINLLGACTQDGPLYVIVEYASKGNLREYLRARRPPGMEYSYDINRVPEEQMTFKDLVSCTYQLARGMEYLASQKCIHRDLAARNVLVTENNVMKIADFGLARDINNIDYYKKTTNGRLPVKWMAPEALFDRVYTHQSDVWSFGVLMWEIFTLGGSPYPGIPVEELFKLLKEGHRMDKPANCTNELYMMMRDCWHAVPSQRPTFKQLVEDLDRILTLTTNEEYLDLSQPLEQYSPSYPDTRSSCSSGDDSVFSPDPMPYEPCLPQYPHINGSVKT
Fibroblast growth factor receptor (Homo sapiens), sequence (P22455 whole entry, looked up): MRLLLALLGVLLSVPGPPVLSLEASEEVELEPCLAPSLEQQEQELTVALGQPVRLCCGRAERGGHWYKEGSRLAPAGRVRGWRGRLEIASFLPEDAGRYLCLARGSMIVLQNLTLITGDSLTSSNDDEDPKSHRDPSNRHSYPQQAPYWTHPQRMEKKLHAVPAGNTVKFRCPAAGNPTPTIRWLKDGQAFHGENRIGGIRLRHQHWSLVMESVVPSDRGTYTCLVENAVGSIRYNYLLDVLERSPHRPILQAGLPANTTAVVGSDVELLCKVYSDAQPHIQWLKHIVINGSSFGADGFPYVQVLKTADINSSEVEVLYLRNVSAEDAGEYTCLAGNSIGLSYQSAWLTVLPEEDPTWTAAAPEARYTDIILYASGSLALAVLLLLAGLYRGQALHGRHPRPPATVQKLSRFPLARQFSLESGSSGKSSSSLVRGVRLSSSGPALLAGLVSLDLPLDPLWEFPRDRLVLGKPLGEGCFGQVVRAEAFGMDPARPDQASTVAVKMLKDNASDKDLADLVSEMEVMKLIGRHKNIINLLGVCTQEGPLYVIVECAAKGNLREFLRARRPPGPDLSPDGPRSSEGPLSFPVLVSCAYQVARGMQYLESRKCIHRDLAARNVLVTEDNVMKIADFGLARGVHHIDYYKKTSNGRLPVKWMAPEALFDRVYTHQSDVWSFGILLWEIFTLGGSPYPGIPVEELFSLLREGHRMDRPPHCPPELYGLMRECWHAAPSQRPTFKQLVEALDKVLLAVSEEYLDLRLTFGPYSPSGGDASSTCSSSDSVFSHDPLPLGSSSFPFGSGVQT
Fibroblast growth factor receptor (Homo sapiens), sequence (P22607 whole entry, looked up): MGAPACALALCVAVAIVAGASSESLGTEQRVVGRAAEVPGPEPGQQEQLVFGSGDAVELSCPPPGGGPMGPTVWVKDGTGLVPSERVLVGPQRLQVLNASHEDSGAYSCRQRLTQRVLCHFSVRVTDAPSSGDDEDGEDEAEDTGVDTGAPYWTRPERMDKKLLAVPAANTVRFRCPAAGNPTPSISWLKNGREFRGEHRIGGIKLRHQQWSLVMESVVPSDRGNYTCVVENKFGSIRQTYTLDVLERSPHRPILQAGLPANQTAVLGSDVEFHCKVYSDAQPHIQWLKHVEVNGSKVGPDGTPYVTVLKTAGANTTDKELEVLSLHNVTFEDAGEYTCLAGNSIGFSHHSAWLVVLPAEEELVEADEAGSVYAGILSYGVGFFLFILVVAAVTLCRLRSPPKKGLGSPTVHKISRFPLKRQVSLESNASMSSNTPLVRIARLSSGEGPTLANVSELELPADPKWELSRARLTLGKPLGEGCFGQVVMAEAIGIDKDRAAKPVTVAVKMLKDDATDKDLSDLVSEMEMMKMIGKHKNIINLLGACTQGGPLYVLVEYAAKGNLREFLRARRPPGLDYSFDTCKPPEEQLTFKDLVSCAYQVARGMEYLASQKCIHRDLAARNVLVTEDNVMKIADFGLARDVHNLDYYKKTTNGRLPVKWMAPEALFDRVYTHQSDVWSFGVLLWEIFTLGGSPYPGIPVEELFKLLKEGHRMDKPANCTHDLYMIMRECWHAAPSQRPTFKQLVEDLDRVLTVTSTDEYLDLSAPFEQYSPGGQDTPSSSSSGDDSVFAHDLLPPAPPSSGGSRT

Activity [1]: Active
inhibition [3]: 76%
Activity [4]: inactive
IC50 (BaF3 [5]): 0.125 µM
IC50 (BaF3 [6]): 0.0103 µM
IC50 (BaF3 [7]): 0.139 µM
IC50 (BaF3 [8]): > 10 µM
IC50 [9]: 0.0291 µM
IC50 (NCI-H716): 0.0032 µM
IC50 (NCI-H1975): > 10 µM
half-life [11]: 88.2 min
Tmax [12]: 4.98 min
Cmax [18]: 82.1 ng/mL
clearance [19]: 121 mL/min/kg
Compound: COc1cc(OC)c(Cl)c(NC(=O)N(C)c2cc(Nc3ccc(N4CCN(C(=O)C5CCN(c6ccc7c(c6)C(=O)N(C6CCC(=O)NC6=O)C7=O)CC5)CC4)cc3)ncn2)c1Cl (stereo unspecified)
Activity (SNU-16 [2]): Active
Activity [10]: Active
Activity [13]: Non-Toxic
Activity [14]: Non-Toxic
Activity [15]: Non-Toxic
inhibition in vivo at 20 mg/kg (SNU-16 [16]): 63.1%
Activity [17]: Non-Toxic
